Assay [1] relates to MDA-MB-231. Briefly: Inhibition of histone deacetylase expressed in human MDA-MB-231 cells. Type of assay: cell-based. A digest of the protocol: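 Cell extracts from MDA-MB-231 breast carcinoma served as enzyme source. Trichostatin A at 250 nM was the reference inhibitor. Test concentrations were 10, 2, 0.4, 0.08 and 0.016 µg/mL. Data are % inhibition relative to controls.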

For assay [2], the system named is MDA-MB-231. The assay is described as follows: Cytotoxicity against human MDA-MB-231 cells after 48 hrs by sulforhodamine B assay. Type of assay: functional. The settings on record: MDA-MB-231, 48 h. A digest of the protocol: (§1)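 Cells seeded at 5×10^3 per well in RPMI and allowed to attach for 18 h in drug-free medium. Samples were added in 3:7 DMSO/H2O, with highest concentration 100 µM, and exposed for 48 h. Cells were fixed with cold TCA at 4 °C for 60 min, stained with 0.4% SRB and solubilized in Tris. OD was read at 490 nm. GI50, TGI and LC50 came from automated analysis following the NCI protocol.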
(In general: The SRB assay estimates cell density from bound dye.)

In another assay the test system is HT-29. The assay is described as follows: Cytotoxicity against human HT-29 cells after 48 hrs by sulforhodamine B assay. In kind it is functional. The note with it: HT-29, 48 h. Summed up: as §1
The target of assay [3] is Epidermal growth factor receptor (Homo sapiens) (UniProt P00533). Briefly: Inhibition of EGFR expressed in human HeLa cells at 10 ug/mL by AP1-luciferase reporter gene assay relative to control. Type of assay: cell-based. Summed up: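 AP1-luc stably transfected HeLa cells were grown in DMEM/10% FBS at 20,000 cells/well and set for 24 h. They were treated with 1% DMSO vehicle or compound (10, 2, 0.4, 0.08, 0.016 µg/mL) before stimulation with EGF at 25 ng/mL. Control inhibitor was AG-1478 at 20 µM. Survival was checked by calcein-AM (0.1 µM, 30 min, 37 °C), then luciferase read by luminescence. Values are % of control.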
Chain of Epidermal growth factor receptor (Homo sapiens) (P00533 whole entry): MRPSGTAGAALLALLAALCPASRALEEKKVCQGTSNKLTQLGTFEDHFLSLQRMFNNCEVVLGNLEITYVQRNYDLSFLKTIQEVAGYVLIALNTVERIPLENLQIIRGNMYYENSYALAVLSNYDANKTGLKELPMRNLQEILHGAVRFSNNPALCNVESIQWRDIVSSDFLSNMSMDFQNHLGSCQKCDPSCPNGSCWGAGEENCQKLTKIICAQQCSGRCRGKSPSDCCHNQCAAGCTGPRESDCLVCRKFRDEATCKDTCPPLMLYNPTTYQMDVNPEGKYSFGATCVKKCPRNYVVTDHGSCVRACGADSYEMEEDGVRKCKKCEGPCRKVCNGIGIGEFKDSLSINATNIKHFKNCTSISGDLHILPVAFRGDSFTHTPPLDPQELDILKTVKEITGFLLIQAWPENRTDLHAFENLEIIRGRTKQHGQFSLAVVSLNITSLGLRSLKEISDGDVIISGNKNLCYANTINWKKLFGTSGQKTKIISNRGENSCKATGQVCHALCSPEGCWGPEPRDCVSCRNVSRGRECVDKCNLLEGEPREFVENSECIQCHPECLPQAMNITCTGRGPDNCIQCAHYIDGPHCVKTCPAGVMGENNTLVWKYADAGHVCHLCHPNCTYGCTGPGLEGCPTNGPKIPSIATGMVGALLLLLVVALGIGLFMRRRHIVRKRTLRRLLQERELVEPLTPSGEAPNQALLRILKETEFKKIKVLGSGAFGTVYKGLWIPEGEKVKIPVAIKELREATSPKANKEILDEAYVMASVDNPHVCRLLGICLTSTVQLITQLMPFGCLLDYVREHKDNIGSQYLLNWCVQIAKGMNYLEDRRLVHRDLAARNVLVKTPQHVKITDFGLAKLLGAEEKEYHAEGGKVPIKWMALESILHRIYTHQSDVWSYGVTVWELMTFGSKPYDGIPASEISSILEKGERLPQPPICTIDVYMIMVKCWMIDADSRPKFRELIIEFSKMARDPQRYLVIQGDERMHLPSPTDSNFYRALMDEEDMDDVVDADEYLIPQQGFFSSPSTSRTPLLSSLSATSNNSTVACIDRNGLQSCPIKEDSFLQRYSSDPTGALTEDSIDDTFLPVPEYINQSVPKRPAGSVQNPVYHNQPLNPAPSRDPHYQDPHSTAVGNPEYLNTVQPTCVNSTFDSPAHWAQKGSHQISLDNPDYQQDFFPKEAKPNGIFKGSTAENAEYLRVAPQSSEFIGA
In general terms: Reporter assays use an easily measured gene product as a stand-in for the process of interest.

The target of assay [4] is Hypoxia-inducible factor 1-alpha (Homo sapiens) (UniProt Q16665). Briefly: Inhibition of HIF1alpha expressed in human HeLa cells at 10 ug/mL by HIF1-luciferase reporter gene assay relative to control. In kind it is cell-based. Summed up:
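HIF1-luc stably transfected HeLa cells were plated at 20,000 cells/well and set for 24 h. They were pretreated 30 min with 1% DMSO vehicle or compound (10, 2, 0.4, 0.08, 0.016 µg/mL), then given 50 µM deferoxamine as hypoxia mimetic for 24 h. Survival was measured by calcein-AM fluorescence (0.1 µM, 30 min, 37 °C), followed by luciferase luminescence. Reported as % of control.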

The target of assay [5] is T1, Catenin beta-1 (Homo sapiens) (UniProt P35222).
T1 sequence (whole entry): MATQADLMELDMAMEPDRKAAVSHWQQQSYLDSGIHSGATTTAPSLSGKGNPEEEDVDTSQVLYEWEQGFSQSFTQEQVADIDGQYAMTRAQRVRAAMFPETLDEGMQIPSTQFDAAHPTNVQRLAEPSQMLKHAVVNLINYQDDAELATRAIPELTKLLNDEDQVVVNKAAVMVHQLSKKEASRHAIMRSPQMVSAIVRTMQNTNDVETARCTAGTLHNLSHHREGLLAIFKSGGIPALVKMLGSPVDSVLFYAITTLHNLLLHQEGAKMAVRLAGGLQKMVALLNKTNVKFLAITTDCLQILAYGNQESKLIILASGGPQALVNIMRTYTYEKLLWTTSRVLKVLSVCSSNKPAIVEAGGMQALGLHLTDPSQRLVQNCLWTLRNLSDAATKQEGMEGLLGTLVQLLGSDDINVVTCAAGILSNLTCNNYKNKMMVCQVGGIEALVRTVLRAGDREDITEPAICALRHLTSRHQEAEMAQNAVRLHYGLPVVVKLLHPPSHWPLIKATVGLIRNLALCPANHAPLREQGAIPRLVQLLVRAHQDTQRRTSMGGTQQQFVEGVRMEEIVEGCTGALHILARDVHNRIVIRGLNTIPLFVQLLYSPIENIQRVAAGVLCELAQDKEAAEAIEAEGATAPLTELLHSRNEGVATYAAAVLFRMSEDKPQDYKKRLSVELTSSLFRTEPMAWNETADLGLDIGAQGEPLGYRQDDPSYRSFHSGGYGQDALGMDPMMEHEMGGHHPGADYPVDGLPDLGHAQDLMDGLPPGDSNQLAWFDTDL
The assay is described as follows: Inhibition of beta-catenin expressed in human SW480 cells by luciferase reporter gene assay.

The test system of a further assay is A549. Briefly: Cytotoxicity against human A549 cells after 48 hrs by sulforhodamine B assay. In kind it is functional. The settings on record: A549, 48 h. A digest of the protocol: as §1
A further assay concerns HeLa. The assay is described as follows: Inhibition of mitosis in human HeLa cells assessed as G2 checkpoint inhibition by ELISA. In kind it is functional, cell-based. A digest of the protocol:
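ELISA immunoassay in HeLa cells. Paclitaxel and vinblastine (each 1 µg/mL) were control inhibitors. Five fixed concentrations were tested (10, 2, 0.4, 0.08, 0.016 µg/mL). Inhibition and survival are given as % of controls.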

Setting [6] is: read-out: LC50 (the source's name).

Active and inactive are the calls of the source. The calls are words filed in the database; no cut-off is given here. Where only a bound is given, the exact number is not on record here.

Chain of Hypoxia-inducible factor 1-alpha (Homo sapiens) (Q16665 whole entry, looked up): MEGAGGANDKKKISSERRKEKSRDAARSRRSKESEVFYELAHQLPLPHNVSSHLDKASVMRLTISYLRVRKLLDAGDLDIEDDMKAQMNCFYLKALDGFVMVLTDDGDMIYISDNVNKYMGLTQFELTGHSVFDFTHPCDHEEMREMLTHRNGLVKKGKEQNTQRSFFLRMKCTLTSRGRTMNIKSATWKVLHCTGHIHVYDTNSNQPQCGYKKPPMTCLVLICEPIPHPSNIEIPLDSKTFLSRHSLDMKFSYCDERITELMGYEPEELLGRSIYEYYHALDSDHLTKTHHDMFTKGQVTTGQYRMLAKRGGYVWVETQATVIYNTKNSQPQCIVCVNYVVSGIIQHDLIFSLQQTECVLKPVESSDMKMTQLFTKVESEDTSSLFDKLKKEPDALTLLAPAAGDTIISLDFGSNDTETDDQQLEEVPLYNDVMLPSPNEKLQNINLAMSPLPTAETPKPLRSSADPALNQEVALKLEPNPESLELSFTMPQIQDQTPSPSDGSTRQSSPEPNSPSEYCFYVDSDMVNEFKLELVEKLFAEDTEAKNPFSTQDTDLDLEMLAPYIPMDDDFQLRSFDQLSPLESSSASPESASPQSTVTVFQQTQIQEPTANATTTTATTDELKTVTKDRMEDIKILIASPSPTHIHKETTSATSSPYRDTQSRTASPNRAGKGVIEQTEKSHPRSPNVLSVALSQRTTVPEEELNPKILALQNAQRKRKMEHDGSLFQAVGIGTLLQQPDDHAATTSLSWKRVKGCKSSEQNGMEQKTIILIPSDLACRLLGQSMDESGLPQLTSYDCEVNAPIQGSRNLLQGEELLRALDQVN

For the compound `COC(=O)[C@@H]1C[C@@]2(Br)c3cc(Br)ccc3N3C(=N)C(C)(C)N1[C@H]32`, the outcome (in the assay on MDA-MB-231 [1]; in assay [5]; in the assay with HeLa) was inactive. In addition, the GI50 in the assay on MDA-MB-231 [2], in the assay on HT-29 and in the assay with A549 was greater than 100 µM each time. In addition, the TGI with MDA-MB-231 [2], with HT-29 and with A549 was greater than 100 µM in each case. Moreover, the CC50 in the assay on MDA-MB-231 [2] (setting [6]) and with A549 (setting [6]) was greater than 100 µM in each case. In addition, in the assay on HT-29, the LC50 (concentration killing 50% of cells) is greater than 100 µM. Also, the inhibition – broadly, the change of the read-out against control, counted positive when it falls – in assay [3] was determined as 45%; in assay [4], 55%.

Source of the values: ChEMBL document CHEMBL1152234, “Synthesis and antitumoral evaluation of indole alkaloid analogues containing an hexahydropyrrolo[1',2',3':1,9a,9]imidazo[1,2-a]indole skeleton” (2008).
